beta cell repl – inducers of beta-cell replication in MIN6 cells; MIN6 cells proliferation, ATPlite luminescence, 48 h; cells starved in 0.2% serum; 100% = growth in 10% serum; proliferation, % at 10 µM; 330,000 compounds, 0.29% hits; AID 2380;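 active means compounds whose signal lies at least 3.5 SD above the mean of all wells on their plate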;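 further: 0% = DMSO-treated cells in low-serum medium and 100% = 10% serum control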
MC4R barr agon – human MC4R agonism via beta-arrestin; P32245; U2OS MC4R beta-arrestin complementation, luminescence; percent of melanotan II response, DMSO zero; activation, % at 8.9 µM; 360,000 compounds, 0.98% hits; AID 540308;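 active means activation above a per-plate cutoff, the mean activation of sample wells on that plate plus 3 SD, cut at about 8% in these data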
MC4R antagonist – antagonists of human melanocortin 4 receptor (MC4R); AID 540295; MC4R-expressing cells, MTII-stimulated cAMP, LANCE TR-FRET; inhibition, % at 6.5 µM; 360,000 compounds, 0.48% hits;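 active means inhibition above its plate's cutoff, the mean of tested wells on that plate plus 3 SD, cut at about 29% in these data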;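 further: 0% = Melanotan II alone and 100% = Melanotan II plus saturating MCL0020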
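material = U2OS cells stably expressing human melanocortin 4 receptor (MC4R) | also added = Melanotan II challenge | dosing = single nominal compound dose of 6.5 µM | detection = TR-FRET with Eu-cAMP and labeled anti-cAMP, 671 nm | replication = singlicate | timing = compound 30 min, challenge 1 h, detection 1 h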
TMEM16A inh – inhibitors of mouse TMEM16A calcium-activated chloride channel | Q8BHY3 | 310,000 compounds, 1.2% hits | HEK293 TMEM16A/YFP iodide influx fluorescence, ionomycin | normalized B-score (activity score, 25-100; higher = stronger inhibition) at 10 µM;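 active means ratio plate-corrected score three or more library SD toward inhibition, starting fluorescence score within five deviations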;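 further: score derived from kinetic fluorescence span divided by baseline fluorescence per well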
Target sequence (Q8BHY3 whole entry, looked up): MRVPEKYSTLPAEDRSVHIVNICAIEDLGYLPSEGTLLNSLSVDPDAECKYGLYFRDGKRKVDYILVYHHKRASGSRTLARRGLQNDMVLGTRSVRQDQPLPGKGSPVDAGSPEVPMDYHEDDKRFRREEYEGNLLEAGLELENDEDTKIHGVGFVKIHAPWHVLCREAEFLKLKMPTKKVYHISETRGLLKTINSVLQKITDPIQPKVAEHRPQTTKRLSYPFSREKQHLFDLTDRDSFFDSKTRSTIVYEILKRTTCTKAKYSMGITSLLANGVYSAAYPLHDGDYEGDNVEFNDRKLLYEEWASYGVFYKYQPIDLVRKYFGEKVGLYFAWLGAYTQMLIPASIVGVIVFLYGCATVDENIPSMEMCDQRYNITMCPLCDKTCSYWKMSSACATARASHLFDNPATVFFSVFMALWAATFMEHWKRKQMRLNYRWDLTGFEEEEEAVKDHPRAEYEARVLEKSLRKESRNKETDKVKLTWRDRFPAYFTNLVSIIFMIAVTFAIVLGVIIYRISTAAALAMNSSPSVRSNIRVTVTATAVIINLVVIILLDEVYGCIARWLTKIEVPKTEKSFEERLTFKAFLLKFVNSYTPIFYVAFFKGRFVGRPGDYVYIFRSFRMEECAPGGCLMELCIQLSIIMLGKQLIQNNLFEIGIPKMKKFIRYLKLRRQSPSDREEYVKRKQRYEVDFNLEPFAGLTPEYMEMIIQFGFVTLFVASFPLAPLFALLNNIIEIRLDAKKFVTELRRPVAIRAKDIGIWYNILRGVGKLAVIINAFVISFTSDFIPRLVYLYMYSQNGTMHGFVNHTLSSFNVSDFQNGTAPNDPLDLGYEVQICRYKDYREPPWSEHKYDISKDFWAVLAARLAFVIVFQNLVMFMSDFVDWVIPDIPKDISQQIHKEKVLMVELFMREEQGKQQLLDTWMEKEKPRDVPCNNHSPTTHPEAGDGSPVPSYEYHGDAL
TMEM16A act – activates or potentiates the mouse TMEM16A chloride channel | Q8BHY3 | HEK293 TMEM16A/YFP-H148Q/I152L, iodide quench fluorescence; hits give low values | B-score at 10 µM | 340,000 compounds, 0.3% hits | AID 623877;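 active means fluorescence-ratio B-score plate-corrected deviation score at least 3 library SD below zero, with starting fluorescence score within 5 deviations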;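 further: channel opened by trigger with iodide after compound preincubation; score built on the fluorescence ratio of max minus min over baseline; more negative score means more quench and so TMEM16A activation or potentiation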
HTR2A ag – agonists of mouse serotonin 5-HT2A receptor (HTR2A) | P35363 | CHO-K1 mHTR2A beta-arrestin complementation, luminescence; percent of 30 µM serotonin response | activation, % at 7.6 µM | 360,000 compounds, 0.66% hits | AID 624169;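 active means activation above a run cutoff, the mean activation of all tested compounds plus 3 SD, cut at about 14% in these data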;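 further: 0% = plate median of compound wells and 100% = 30 µM serotonin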
An asterisk follows results filed as active; i = inactive; . = no result shown. This is a sample that favours compounds with a hit; in the whole collection about 3.4% have one here.

SMILES | beta cell repl | MC4R barr agon | MC4R antagonist | TMEM16A inh | TMEM16A act | HTR2A ag
O=C(COC(=O)c1ccc([N+](=O)[O-])s1)NCCc1ccccc1 | -6 | -1 | 8 | . | i | 17*
c1ccc(-c2ccc(C3=Nn4c(nnc4-c4cc(-c5ccccc5)n[nH]4)SC3)cc2)cc1 | -7 | 9.7* | 0 | i | i | 5
Cc1nc(SC(C)C(=O)c2c(N)n(C)c(=O)n(C)c2=O)c2c(C)c(C)sc2n1 (stereo unspecified) | -1 | -1 | 6 | i | i | -8
O=C(NCCCN1CCCCC1)C1CCN(S(=O)(=O)N2CCC3(CC2)OCCO3)CC1 | 2 | -3 | 2 | i | i | 0
O=C(Nc1cccc(/C=C/c2ccccn2)c1)c1ccc(-n2cncn2)c([N+](=O)[O-])c1 | -2 | 2 | 12 | 25* | i | 4
Cc1ccc(NC(=O)/C(C#N)=C(\N)C(Cl)(Cl)Cl)nc1 | -6 | -3 | -5 | i | -11* | 0
Cc1ccc(C(=O)NCc2ccc3c(c2)OCO3)c(Cl)c1 | . | -1 | 3 | . | . | 2
O=C(O)c1ccc(C=NN=C2c3ccccc3-c3ccccc32)cc1 | . | -2 | 11 | . | -4.8* | 0
CCOc1ccc(CCNC(=O)CSc2nn(-c3ccc(C)c(Cl)c3)c(=S)s2)cc1OCC | -3 | 6 | 10 | i | -6* | 2
CC(C)c1cc(-c2cc(C(=O)Nc3ccccc3)on2)nc(NCC2CC2)n1 | -7 | . | . | i | . | .
Cc1cc(C)c(NC(=O)c2ccccc2CCc2ccccc2)c(C)c1 | 1 | 29* | 0 | i | i | -1
C=CC(C)(C)c1c(O)c(CC=C(C)C)c(O)c2c(=O)c3ccc(O)c(O)c3oc12 | -6 | -1 | -9 | 100* | i | 3
Cc1c(C)c2ccc(OCC(=O)NCCc3c[nH]c4ccccc34)cc2oc1=O | . | 3 | 1 | . | . | -1
Cc1ccc(NC(=O)Nc2ccccc2)cc1[N+](=O)[O-] | 1 | -2 | -3 | i | i | -5
CCOC(=O)c1c(NC(=O)c2ccncc2)sc(C)c1C | 3 | -2 | 13 | i | i | 1
CN1CCN(c2ccc(NC(=O)c3ccc(-c4ccc(Cl)cc4)o3)cc2)CC1 | -7 | 10* | 1 | i | i | 1
COC(=O)Cn1c(CN2CCC(Cc3ccccc3)CC2)nc2c1c(=O)n(C)c(=O)n2C | -2 | 1 | 9 | 25* | i | 5
CC(c1ccccc1)N(NC(=O)C(O)(c1ccccc1)c1ccccc1)C(=O)c1ccccc1 (stereo unspecified) | 0.0* | 0 | -3 | i | i | 2
O=C(Nc1nc2ccccc2n1CCN1CCCCC1)C1CCCCC1 | -1 | 0 | -2 | 25* | i | 12
COc1ccc(S(=O)(=O)Nc2ccc3c(c2)C(=O)N([C@H](C)CO)C[C@H](C)[C@@H](CN(C)C(=O)Nc2c(C)noc2C)O3)cc1 | 1 | -1 | 11 | . | i | 4
COc1ccc(C(=O)N[C@H](C(=O)NCCCSc2ccccc2)C(C)C)cc1 | 1 | -3 | 4 | . | i | -7
COc1ccccc1C(=O)NC(=S)Nc1ccc(Cc2ccncc2)cc1 | -3 | 13* | 15 | i | i | -9
COc1ccc(Cl)cc1NC(=O)c1noc2c1CCCC2 | 7.6* | 1 | -1 | i | i | -2
O=S(=O)(c1cccs1)N1CCN(CCOc2ccc(Cl)cc2)CC1 | -5 | -1 | 3 | . | i | -6
COc1cc2cc(C(C)(C)O)oc(=O)c2cc1OC | 1 | -1 | -2 | . | i | 4
SMILES | beta cell repl | MC4R barr agon | MC4R antagonist | TMEM16A inh | TMEM16A act | HTR2A ag
CCOC(=O)N1CCN(C(=O)c2oc3ccc(S(=O)(=O)N4CCCCC4)cc3c2C)CC1 | 0 | -1 | 7 | i | i | 5
COCOCCn1cc(CN2CCS(=O)(=O)N(Cc3ccc(-c4ccc(Cl)c(Cl)c4)cc3)C(C(C)C)C2=O)nn1 (stereo unspecified) | . | 0 | 0 | . | . | 0
O=C1NC(=Nc2ccccc2Cl)S/C1=C\c1cccc([N+](=O)[O-])c1 | -5 | 0 | 22 | 25* | i | 5
Cc1ccc(Nc2nc(C(=O)N3CCC(C(=O)N4CCN(C)CC4)CC3)cs2)cc1 | 6 | 0 | 0 | i | i | -3
Cc1cnc(C)c(Nc2nc(C(N)c3ccccc3)cs2)n1 (stereo unspecified) | . | -1 | -2 | . | . | 12
CCCSc1nc2sc3c(c2c(=O)[nH]1)CCN(Cc1ccccc1)C3 | -1 | -2 | 7 | i | -5.6* | -4
O=C(NCCOc1ccc(F)cc1)C1CCC(=O)N(CCN2CCOCC2)C1 (stereo unspecified) | -4 | -3 | 10 | i | i | -1
O=C(NCc1cccnc1)c1cc(C2CCCCN2S(=O)(=O)c2cccc3cccnc23)on1 (stereo unspecified) | . | -2 | 3 | . | . | -4
COc1ccc(/C=N\NC(=O)CCN2CCN(c3ccccc3)CC2)cc1OC | -2 | -2 | 0 | i | i | 10
CCCCC1=CC2=CC(=O)C(C)(OC(=O)CC)C(=O)C2=CN1C(CO)CO (stereo unspecified) | -2 | -1 | -2 | i | -5.8* | -2
Cc1nn(Cc2ccccc2Cl)c(C)c1NC(=O)c1cc(-c2ccc(F)cc2)on1 | -1 | 8.9* | 16 | i | i | 1
COc1ccc(-c2cc3c(=O)n(CC(=O)NCc4ccc(F)cc4)ncn3n2)cc1 | -6 | 1 | 2 | i | i | -3
CN(CC(=O)Nc1cc(S(=O)(=O)N2CCCCCC2)ccc1Cl)Cc1ccc2c(c1)OCO2 | -6 | -3 | 2 | . | -14* | -12
O=C1ON=C(c2ccccc2)/C1=C/c1ccc(-c2ccccc2[N+](=O)[O-])o1 | . | -1 | 32* | 25* | -6.2* | -3
COc1cc(/C=N/NC(=O)c2ccc(=O)[nH]n2)ccc1O | 0.0* | -1 | -5 | i | i | -3
COC(=O)C(Cc1ccc(OC(=O)c2ccc(C(F)(F)F)cc2)cc1)N1Cc2ccccc2C1=O (stereo unspecified) | -4 | 1 | 6 | 100* | i | -2
CN(C)Cc1c(O)ccc2occ(C(=O)c3ccccc3)c12 | -1 | -1 | 2 | 25* | i | 3
O=C(Nc1nccs1)c1cc2sccc2n1Cc1ccc(F)cc1 | -3 | 8.9* | 4 | i | . | -1
O=C1c2[nH]nc(-c3ccccc3O)c2C(c2ccccc2)N1Cc1ccco1 (stereo unspecified) | -4 | 9.2* | -5 | i | i | 5
CC(C)NC(=O)N1Cc2cc(C(=O)NC3CCCC3)nc(-c3cccc(-c4cccnc4)c3)c2[C@@H]1CCO | . | . | . | . | . | -4
NC(=O)C1(N2CCCCC2)CCN(C(=S)Nc2ccc(F)cc2)CC1 | -1 | 8.5* | -2 | i | i | 1
CC(C)(C)c1ccc(C(O)c2ncc(-c3ccccc3F)[nH]2)cc1 (stereo unspecified) | . | 8.2* | 0 | . | . | 6
O=C(CN1C(=O)C2CC=CCC2C1=O)Nc1nc(-c2ccc(F)c(F)c2)cs1 (stereo unspecified) | -2 | 2 | 19 | . | i | -1

Compound activity: PubChem BioAssay, several laboratories
